# Measured values pooled from the literature.
# Compare with care: the assays were run in different laboratories.
# Target: Dual specificity tyrosine-phosphorylation-regulated kinase 1A (DYRK1A, Homo sapiens, UniProt Q13627)
SMILES,assay,conditions,endpoint,value
CC(C)(C)c1cc(C=C(C#N)C#N)cc(Br)c1O,"enzyme activity, inhibitor",0.5 µM,remaining activity,95.4%
Cn1cncc1[C@](O)(COc1ccc(C#N)cc1-c1ccc(OC(F)(F)F)cc1)c1ccc(C#N)cc1,"cell-free assay, competition with immobilised ligand",1 µM,remaining binding,81%
Cn1cc(-c2cc(F)cc(N3CCn4c(cc5c4CCCC5)C3=O)c2CO)cc(Nc2ccc(N3CCN(C4COC4)CC3)cn2)c1=O,"enzyme activity, inhibitor",0.1 µM,inhibition,4%
N#CC1(c2ccccn2)CCN(Cc2cc(C(=O)O)c(=O)n3ccccc23)CC1,"cell-free assay, competition with immobilised ligand",1 µM,remaining binding,97%
COc1ncccc1-c1cnn2ccc(N3CCN(C(=O)OC(C)C)CC3)nc12,"binding, competition with immobilised ligand",1 µM,remaining binding,95%
Cn1cc(-c2cccc(N3CCc4c(sc5c4CC(C)(C)C5)C3=O)c2CO)cc(Nc2ccncn2)c1=O,"enzyme activity, inhibitor",1 µM,inhibition,5%
Cc1nn(C)cc1-c1nc2c(N3CCN(Cc4ccc(Cl)cc4)CC3)c(Cl)cnc2[nH]1,"binding, competition with immobilised ligand",1 µM,remaining binding,82%
O=c1[nH]c2ccccc2n1C1CCN(Cc2ccc(-c3[nH]c4cc5ncnc5cc4nc3-c3ccccc3)cc2)CC1,cell-free assay,0.5 µM,remaining signal,101%
COc1cc(Nc2ncc(F)c(Nc3ccc4c(n3)NC(=O)C(C)(C)O4)n2)cc(OC)c1OC,"binding, competition with immobilised ligand",10 µM,inhibition,91%
Nc1ncc(-c2nc(N3CCOCC3)nc(N3CCOCC3)n2)c(C(F)F)n1,"cell-free assay, competition with immobilised ligand",10 µM,remaining binding,48%
